From ChEMBL document CHEMBL1149140, “Orally bioavailable competitive CCR5 antagonists” (J Med Chem, 2004)
Blank lines part the entries; values can stand above or below the compound they belong to.

How the values were obtained:
[1] = molecular target: T1, C-C chemokine receptor type 5 (Homo sapiens, UniProt P51681); test: Antagonistic activity against human C-C chemokine receptor type 5.; type: functional
In short: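 SPA radioligand binding using membranes from CHO cells transfected with human or cynomolgus CCR5. Buffer was 50 mM HEPES, 6 mM CaCl2, 12 mM MgCl2, 100 mM NaCl and 0.5% BSA. Incubated 2 h shaking at room temperature. Nonspecific binding defined with 100 nM unlabeled MIP-1α. IC50 reported.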

[2] = molecular target: T1, C-C chemokine receptor type 5; test: Rises in intracellular [Ca2+] levels by using [Ca2+] sensitive Fluo4 dye in C-C chemokine receptor type 5-transfected CHO cells.; type: functional, cell-based
In short: (§1)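 CCR5-transfected CHO cells were loaded with 4 µM Fluo4 for 1 h at 37 °C (HBSS, 20 mM HEPES pH 7.4, 0.1% BSA, 2.5 mM probenecid), then washed. Compound preincubated 2 h at room temperature. Baseline read 20 s on FLIPR, then MIP-1α added (final 10 nM) and recorded 3 min. IC50 from concentration-dependent reduction of Fmax−Fmin.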

Homo sapiens = species: Homo sapiens; test: (§2) Compound was evaluated for rises in intracellular [Ca2+] levels pre-incubation at 2.5 min in [Ca2+] Mobilization Assay; type: functional, organism-based
In short: (§3)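 Fluo4-loaded CCR5-transfected CHO cells on FLIPR. Baseline read 20 s, then compound added and monitored 2.5 min, then MIP-1α agonist (final 10 nM) added and fluorescence recorded 3 min. IC50 from inhibition of the MIP-1α-induced fluorescence rise.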

[3] = Compound was evaluated for rises in intracellular [Ca2+] levels pre-incubation at 2 hr in [Ca2+] Mobilization Assay; type: functional, cell-based; in short: as §1
[4] = Cmax in monkeys at a dose of […] mg/kg; type: ADME, organism-based; details: simiiformes, in vivo, 1 mg/kg
[5] = Cmax in rats at a dose of […] mg/kg; type: ADME, organism-based; details: rat, in vivo, 1 mg/kg
[6] = AUC in monkeys at a dose of […] mg/kg; type: ADME, organism-based, Plasma; details: simiiformes, in vivo, 1 mg/kg
Rattus norvegicus = test: AUC in rats at a dose of […] mg/kg; type: ADME, organism-based, Plasma; details: in vivo, 1 mg/kg
[7] = Mean residence time was determined; type: ADME, organism-based; details: in vivo
[8] = Mean residence time in monkeys; type: ADME, organism-based; details: simiiformes, in vivo
[9] = Oral bioavailability; type: ADME, organism-based; details: eutheria, in vivo
[10] = Oral bioavailability in rat; type: ADME, organism-based; details: in vivo
[11] = Tmax in rats; type: ADME, organism-based; details: rat, in vivo
[12] = as §2; type: functional, cell-based; in short: as §3
[13] = molecular target: CCR5 (Macaca fascicularis); test: Antagonistic activity against cynomolgus monkey C-C chemokine receptor type 5
[14] = Mean residence time in rat; type: ADME, organism-based; details: in vivo
[15] = Compound was evaluated for rises in intracellular [Ca2+] levels by using [Ca2+] sensitive Fluo4 dye in CCR5-transfected CHO cells; type: functional, cell-based; in short: as §1
[16] = Tmax in monkeys; type: ADME; details: simiiformes, in vivo
[17] = Mean residence time in rats; type: ADME, organism-based; details: rat, in vivo

T1 sequence (P51681 whole entry): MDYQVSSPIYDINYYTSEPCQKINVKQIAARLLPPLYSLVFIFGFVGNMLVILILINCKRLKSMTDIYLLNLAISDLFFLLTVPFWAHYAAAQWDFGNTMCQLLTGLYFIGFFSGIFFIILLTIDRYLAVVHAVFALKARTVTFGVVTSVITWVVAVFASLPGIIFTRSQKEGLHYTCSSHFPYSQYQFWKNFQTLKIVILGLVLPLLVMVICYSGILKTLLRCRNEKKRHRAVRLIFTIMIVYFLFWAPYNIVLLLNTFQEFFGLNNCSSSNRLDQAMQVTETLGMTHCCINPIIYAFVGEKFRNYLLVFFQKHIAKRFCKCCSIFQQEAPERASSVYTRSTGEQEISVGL

SMILES: CC1(N2CCC(N(c3ccccc3)c3ccccc3)CC2)CCN(C(=O)C2CCCCC2)CC1
- IC50 [1]: 408 nM
- IC50 [2]: 580 nM

SMILES: Cc1ncnc(C)c1C(=O)N1CCC(C)(N2CCC(N(c3ccccc3)c3ccccc3)CC2)CC1
- IC50 (Homo sapiens): 28 nM
- IC50 [3]: 8 nM

- IC50 [1]: 100 nM
SMILES: Cc1cccc(C)c1C(=O)N1CCC(C)(N2CCC(Nc3ccccc3)CC2)CC1

SMILES: Cc1nc[n+]([O-])c(C)c1C(=O)N1CCC(C)(N2CCC(N(c3ccccc3)c3ccccc3)CC2)CC1
- Cmax [4]: 91 ng/mL
- Cmax [5]: 91 ng/mL
- AUG [6]: 1550 ng·h/mL
- AUG (Rattus norvegicus): 1030 ng·h/mL
- MRT [7]: 6 h
- MRT [8]: 5.1 h
- bioavailability [9]: 58%
- bioavailability [10]: 94%

SMILES: CC1(N2CCC(N(c3ccccc3)c3ccccc3)CC2)CCN(C(=O)c2c[nH]c3ccccc23)CC1
- IC50 [1]: 48 nM
- IC50 [2]: 283 nM

- IC50 [1]: > 1000 nM
SMILES: COc1cc(CN(c2ccccc2)C2CCN(C3(C)CCN(C(=O)c4c(C)cc[n+]([O-])c4C)CC3)CC2)cc(OC)c1OC

- Cmax [5]: 73 ng/mL
- AUG (Rattus norvegicus): 513 ng·h/mL
- MRT [7]: 5.8 h
- bioavailability [9]: 57%
- Tmax [11]: 0.5 h
- IC50 [1]: 2.8 nM
- IC50 [2]: 30 nM
- IC50 [12]: 125 nM
- IC50 [3]: 24.6 nM
- IC50 [13]: 7.9 nM
SMILES: Cc1nc(-c2ccncc2)nc(C)c1C(=O)N1CCC(C)(N2CCC(N(c3ccccc3)c3ccccc3)CC2)CC1

SMILES: CC1(N2CCC(N(c3ccccc3)c3ccccc3)CC2)CCN(C(=O)c2cccc3ccccc23)CC1
- Cmax [4]: 70 ng/mL
- AUG (Rattus norvegicus): 518 ng·h/mL
- MRT [14]: 14.4 h
- bioavailability [10]: 100%
- IC50 [12]: 610 nM
- IC50 [3]: 29 nM
- IC50 [15]: 29.4 nM

SMILES: Cc1ccccc1C(=O)N1CCC(C)(N2CCC(N(c3ccccc3)c3ccccc3)CC2)CC1
- IC50 [1]: 7.8 nM
- IC50 [2]: 67 nM

- IC50 [1]: 460 nM
SMILES: Cc1cccc(C)c1C(=O)N1CCC(C)(N2CCC(Nc3ccc(-c4ccccc4)cc3)CC2)CC1

- IC50 [1]: > 1000 nM
- IC50 [2]: > 1000 nM
SMILES: Cc1cccc(C)c1C(=O)N1CCC(C)(N2CCC(NCc3ccccc3)CC2)CC1

- IC50 [1]: 0.8 nM
- IC50 [2]: 27.3 nM
SMILES: Cc1cccc(C)c1C(=O)N1CCC(C)(N2CCC(Nc3ccc(C(F)(F)F)cc3)CC2)CC1

SMILES: Cc1cc[n+]([O-])c(C)c1C(=O)N1CCC(C)(N2CCC(N(Cc3ccccc3C#N)c3ccccc3)CC2)CC1
- IC50 [1]: 80 nM
- IC50 [2]: > 3000 nM

SMILES: Cc1cccc(C)c1C(=O)N1CCC(C)(N2CCC(N(Cc3ccccc3)c3ccccc3)CC2)CC1
- Cmax [4]: 7 ng/mL
- Cmax [5]: 90 ng/mL
- AUG [6]: 33 ng·h/mL
- AUG (Rattus norvegicus): 569 ng·h/mL
- MRT [7]: 8.9 h
- MRT [8]: 4.1 h
- bioavailability [9]: 4%
- bioavailability [10]: 85%
- Tmax [16]: 0.5 h
- IC50 [12]: 200 nM

SMILES: Cc1cc(C)c(S(=O)(=O)N2CCC(C)(N3CCC(N(c4ccccc4)c4ccccc4)CC3)CC2)c(C)c1
- IC50 [1]: 41 nM

- IC50 [1]: 75 nM
SMILES: Cc1cccc(C)c1C(=O)N1CCC(C)(N2CCC(N(Cc3ccccc3)Cc3ccccc3)CC2)CC1

SMILES: CN(C)C(=O)c1ccccc1C(=O)N1CCC(C)(N2CCC(N(c3ccccc3)c3ccccc3)CC2)CC1
- IC50 [1]: > 100 nM

SMILES: Cc1ccnc(C)c1C(=O)N1CCC(C)(N2CCC(N(c3ccccc3)c3ccccc3)CC2)CC1
- IC50 [12]: 114 nM

- IC50 [1]: 102 nM
- IC50 [2]: 2170 nM
SMILES: Cc1cccc(C)c1C(=O)N1CCC(C)(N2CCC(Nc3cccc4ccn(C)c34)CC2)CC1

SMILES: Cc1cc[n+]([O-])c(C)c1C(=O)N1CCC(N2CCC(N(c3ccccc3)c3ccccc3)CC2)CC1
- IC50 [1]: 9 nM
- IC50 [2]: 127 nM

- IC50 [1]: 91 nM
- IC50 [2]: 1680 nM
SMILES: Cc1cccc(C)c1C(=O)N1CCC(C)(N2CCC(Nc3ccc4ccn(C)c4c3)CC2)CC1

SMILES: Cc1cccc(C)c1C(=O)N1CCC(C)(N2CCC(N(Cc3ccccc3)c3ccc(Br)cc3)CC2)CC1
- IC50 [1]: 2.3 nM
- IC50 [2]: 15.6 nM
- IC50 [12]: 1450 nM
- IC50 [3]: 28 nM

SMILES: Cc1cccc(C)c1C(=O)N1CCC(C)(N2CCC(N(c3ccccc3)c3ccccc3)CC2)CC1
- Cmax [4]: 81 ng/mL
- AUG (Rattus norvegicus): 664 ng·h/mL
- MRT [17]: 6.9 h
- bioavailability [9]: 0%
- bioavailability [10]: 62%
- Tmax [11]: 0.5 h
- IC50 [12]: 250 nM

SMILES: COc1cccc(OC)c1C(=O)N1CCC(C)(N2CCC(N(c3ccccc3)c3ccccc3)CC2)CC1
- IC50 [1]: 42 nM

SMILES: Cc1cc[n+]([O-])c(C)c1C(=O)N1CCC(C)(N2CCC(N(c3ccccc3)c3ccccc3)CC2)CC1
- IC50 [1]: 3.3 nM
- IC50 [2]: 16 nM
- IC50 [12]: 33 nM
- IC50 [3]: 16 nM

- Cmax [4]: 12 ng/mL
- AUG [6]: 115 ng/mL/h
- bioavailability [9]: 0%
- bioavailability [10]: 86%
SMILES: Cc1nc(-c2ccccc2)nc(C)c1C(=O)N1CCC(C)(N2CCC(N(c3ccccc3)c3ccccc3)CC2)CC1
